ChEMBL document CHEMBL4346700, “Structure-based modification of carbonyl-diphenylpyrimidines (Car-DPPYs) as a novel focal adhesion kinase (FAK) inhibitor against various stubborn cancer cells” (Eur J Med Chem, 2019)
The source made the active and inactive calls. The calls are words filed in the database; no cut-off is given here.

Tests used:
BXPC-3 = experiment: Antiproliferative activity against human BxPC3 cells assessed as reduction in cell growth incubated for 72 hrs by MTT assay; settings: BXPC-3, 72 h
L02 = experiment: Cytotoxicity against human L02 cells assessed as reduction in cell growth incubated for 72 hrs by MTT assay; settings: L02, 72 h
PANC-1 = experiment: Antiproliferative activity against human PANC1 cells assessed as reduction in cell growth incubated for 72 hrs by MTT assay; settings: PANC-1, 72 h
NCI/ADR-RES = experiment: Antiproliferative activity against human MCF7/ADR cells assessed as reduction in cell growth incubated for 72 hrs by MTT assay
ASPC1 [1] = experiment: Antiproliferative activity against human AsPC1 cells assessed as reduction in cell growth incubated for 72 hrs by MTT assay; settings: ASPC1, 72 h
NCI-H1975 = experiment: Antiproliferative activity against human NCI-H1975 cells assessed as reduction in cell growth incubated for 72 hrs by MTT assay; settings: NCI-H1975, 72 h
[2] = Cytotoxicity against human HPDEC cells assessed as reduction in cell growth incubated for 72 hrs by MTT assay
[3] = target: Focal adhesion kinase 1 (Homo sapiens) (UniProt Q05397); experiment: Inhibition of FAK in human AsPC1 cells assessed as reduction in autophosphorylation at 100 nM incubated for 72 hrs by immunoblotting analysis; format: cell-based
Method in brief: (§1)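 AsPC-1 cells were treated at 10–100 nM for 72 h and lysed. Lysates were cleared at 14,000 g for 15 min at 4 °C, and 50 µg protein was run on 8–12% SDS-PAGE and transferred to PVDF. Membranes were blocked 2 h in 5% skim milk, probed overnight at 4 °C with primary antibodies (FAK, p-FAK, MEK1, p-MEK1, ERK1/2, p-ERK1/2, β-actin) and detected by ECL.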

ASPC1 [4] = experiment: Induction of apoptosis in human AsPC1 cells assessed as apoptotic bodies incubated for 72 hrs by acridine orange/ethidium bromide dye based fluorescent inverted microscopy; format: functional, cell-based
Method in brief: (§2)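 AsPC-1 cells (about 2×10⁵ per well) were incubated 12 h, then treated with inhibitor at 150–600 nM for 72 h. Cells were washed twice with PBS and stained with AO/EB (1.0 µg/mL each in PBS). Apoptotic, necrotic and live cells were scored and counted under a fluorescent inverted microscope at 100×.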

ASPC1 [5] = experiment: Induction of apoptosis in human AsPC1 cells assessed as nuclear fragmentation incubated for 72 hrs by acridine orange/ethidium bromide dye based fluorescent inverted microscopy; format: functional, cell-based; method in brief: as §2
ASPC1 [6] = experiment: Antitumor activity against human AsPC1 cells xenografted in BALB/cJNju-Foxn1nu/Nju mouse assessed as inhibition of tumor growth at 60 mg/kg, po for 7 days; format: functional; settings: 168 h, read-out: TGI
Method in brief: (§3)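 Nude mice were injected subcutaneously in the right axilla with 3×10⁶ AsPC-1 cells in 0.1 mL PBS. Three days later they were randomized into three groups and given compound orally once daily for 7 days, with controls receiving oral 25% PEG-400. Tumor volume was calculated as A×B²/2, and tumor weight was recorded; n = 3.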

ASPC1 [7] = experiment: Induction of apoptosis in human AsPC1 cells assessed as nuclear condensation incubated for 72 hrs by acridine orange/ethidium bromide dye based fluorescent inverted microscopy; format: functional, cell-based; method in brief: as §2
ASPC1 [8] = settings: Homo sapiens, 125 to 1000 nM
ASPC1 [9] = experiment: Antitumor activity against human AsPC1 cells xenografted in BALB/cJNju-Foxn1nu/Nju mouse assessed as inhibition of tumor growth at 30 mg/kg, po for 7 days; format: functional; settings: 168 h, read-out: TGI; method in brief: as §3
ASPC1 [10] = experiment: Effect on total ERK protein level in human AsPC1 cells at 10 to 100 nM incubated for 72 hrs by immunoblotting analysis; format: cell-based; settings: aspc1, 72 h, 0.1 µM; method in brief: as §1
ASPC1 [11] = experiment: Effect on total MEK protein level in human AsPC1 cells at 10 to 100 nM incubated for 72 hrs by immunoblotting analysis; format: cell-based; settings: aspc1, 72 h, 0.1 µM; method in brief: as §1
ASPC1 [12] = experiment: Induction of apoptosis in human AsPC1 cells assessed as membrane blebbing incubated for 72 hrs by acridine orange/ethidium bromide dye based fluorescent inverted microscopy; format: functional, cell-based; method in brief: as §2

Focal adhesion kinase 1 (Homo sapiens), sequence (Q05397 2-1052 limits assumed): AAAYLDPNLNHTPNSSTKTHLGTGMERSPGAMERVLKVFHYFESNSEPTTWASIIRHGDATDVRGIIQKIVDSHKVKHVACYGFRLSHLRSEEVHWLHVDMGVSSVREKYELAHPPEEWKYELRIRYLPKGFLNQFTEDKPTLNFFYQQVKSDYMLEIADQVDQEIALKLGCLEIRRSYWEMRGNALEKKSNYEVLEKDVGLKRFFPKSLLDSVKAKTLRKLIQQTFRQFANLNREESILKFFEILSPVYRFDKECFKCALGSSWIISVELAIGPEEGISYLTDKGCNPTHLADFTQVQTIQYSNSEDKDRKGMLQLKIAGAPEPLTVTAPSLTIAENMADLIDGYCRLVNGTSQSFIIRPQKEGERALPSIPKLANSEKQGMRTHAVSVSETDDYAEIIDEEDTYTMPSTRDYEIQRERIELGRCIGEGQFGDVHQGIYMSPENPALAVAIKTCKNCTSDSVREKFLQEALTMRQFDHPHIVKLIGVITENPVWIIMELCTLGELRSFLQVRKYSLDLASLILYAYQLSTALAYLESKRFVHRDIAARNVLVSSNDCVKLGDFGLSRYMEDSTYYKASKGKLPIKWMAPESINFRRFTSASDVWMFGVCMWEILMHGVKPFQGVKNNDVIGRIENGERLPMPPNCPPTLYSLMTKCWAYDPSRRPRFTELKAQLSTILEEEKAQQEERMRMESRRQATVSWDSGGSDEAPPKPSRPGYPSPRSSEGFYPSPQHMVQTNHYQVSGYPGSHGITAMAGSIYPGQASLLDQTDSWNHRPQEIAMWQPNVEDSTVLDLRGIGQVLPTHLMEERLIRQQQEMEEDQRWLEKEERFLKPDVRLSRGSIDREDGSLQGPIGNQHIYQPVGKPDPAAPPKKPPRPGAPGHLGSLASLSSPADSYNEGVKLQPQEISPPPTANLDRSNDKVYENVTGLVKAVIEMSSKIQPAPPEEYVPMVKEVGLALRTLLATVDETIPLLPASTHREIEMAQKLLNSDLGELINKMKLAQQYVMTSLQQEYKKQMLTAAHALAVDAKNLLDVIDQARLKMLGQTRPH

| Compound | IC50 (BXPC-3) [µM] | IC50 (L02) [µM] | IC50 (PANC-1) [µM] | IC50 (NCI/ADR-RES) [µM] | IC50 (ASPC1 [1]) [µM] | IC50 (NCI-H1975) [µM] | IC50 [2] [µM] | inhibition [3] [%] | Activity (ASPC1 [4]) | Activity (ASPC1 [5]) | inhibition in vivo at 60 mg/kg (ASPC1 [6]) [%] | Activity (ASPC1 [7]) | inhibition (ASPC1 [8]) | inhibition in vivo at 30 mg/kg (ASPC1 [9]) [%] | Activity (ASPC1 [10]) | Activity (ASPC1 [11]) | Activity (ASPC1 [12]) |
| --- | --- | --- | --- | --- | --- | --- | --- | --- | --- | --- | --- | --- | --- | --- | --- | --- | --- |
| O=C(NC1CC1)c1ccccc1Nc1nc(Nc2ccc(OCC(=O)N3CCOCC3)cc2)ncc1Cl | > 10 | 0.91 | > 10 | > 5 | > 10 | 0.514 | 16.7 | – | – | – | – | – | – | – | – | – | – |
| CNC(=O)c1ccccc1Nc1nc(Nc2ccc(N3CCOCC3)cc2OC)ncc1Cl | > 10 | – | > 10 | > 5 | – | > 2 | 11.4 | 100 | – | – | – | – | – | – | – | – | – |
| CNC(=O)c1ccccc1Nc1nc(Nc2ccc(OCC(=O)N3CCOCC3)cc2)ncc1Cl | 5.99 | 0.594 | > 10 | 2.93 | 1.75 | 0.16 | 4.79 | – | – | – | – | – | – | – | – | – | – |
| CNC(=O)c1ccccc1Nc1nc(Nc2ccc(CC(=O)N3CCOCC3)cc2)ncc1Cl | 0.09 | 3.7 | 4.12 | 0.59 | 0.105 | 1.17 | 6.62 | – | Active | Active | 67 | Active | Active | 87 | Non-Toxic | Non-Toxic | Active |
| CCC(Oc1ccc(Nc2ncc(Cl)c(Nc3ccccc3C(=O)NC)n2)cc1)C(=O)N1CCOCC1 (configuration not stated) | 8.73 | 0.674 | 0.75 | 2.1 | 2.6 | 0.444 | 2.17 | – | – | – | – | – | – | – | – | – | – |
| CNC(=O)c1ccccc1Nc1nc(Nc2ccc(SCC(=O)N3CCOCC3)cc2)ncc1Cl | 2.89 | 4.33 | 5.51 | 1.82 | 1.22 | 0.413 | 1.99 | – | – | – | – | – | – | – | – | – | – |
| CNC(=O)c1ccccc1Nc1nc(Nc2ccc(OC(C)C(=O)N3CCOCC3)cc2)ncc1Cl (configuration not stated) | 5.34 | 0.821 | 1.54 | 1.44 | 2.87 | 0.495 | 1.04 | – | – | – | – | – | – | – | – | – | – |
